Type in all cases: cell-based
The target in assay [1] is T1, Protein cereblon/Bromodomain-containing protein 4 (Homo sapiens) (UniProt O60885+Q96SW2). In words: PROTAC activity at BRD4/Cereblon in human LS174T cells assessed as BRD4 protein degradation at 100 to 500 nM pretreated with proteasome inhibitor MG132 for 4 hrs by Western blot analysis. The note with it: dose 100-500 nM. An outline of the steps:
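LS174t cells pre-incubated 4 h with proteasome inhibitor MG132 (10 mM DMSO stock) before PROTAC exposure. BRD4 read by immunoblot: 15 µg lysate, 10% SDS-PAGE, anti-BRD4 1:1,000 overnight at 4 °C, GAPDH/β-actin loading control.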

Assay [2] deals with T1, Protein cereblon/Bromodomain-containing protein 4 (Homo sapiens). In words: PROTAC activity at BRD4/Cereblon in human LS174T cells assessed as decrease in MYC protein expression at […] for 24 hrs by Western blot analysis. An outline of the steps: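 Cells treated 24 h across 1 nM–10 µM range (fibroblasts at 500/1000 nM). Immunoblot: RIPA lysate with 2.5 mmol/l DTT, 15 µg per lane on 10% SDS-PAGE, nitrocellulose, 5% milk block 1 h. BRD4 or MYC primary 1:1,000 overnight at 4 °C, HRP secondary 1:10,000 for 60 min; GAPDH/β-actin loading control; ECL detection.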

The target is the same in assay [3]. In words: PROTAC activity at BRD4/Cereblon in human HT-29 cells assessed as decrease in MYC protein expression at 5 to 10 uM for 24 hrs by Western blot analysis. The note with it: dose 5-10 µM. The method, boiled down: (§1)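 Eight CRC lines exposed 24 h to PROTAC at 5 or 10 µM (stocks 2 mM in DMSO, diluted in PBS or medium). Lysis in RIPA with protease/phosphatase inhibitors and 2.5 mmol/l DTT; 15 µg protein on 10% SDS-PAGE, semi-dry transfer to nitrocellulose. Anti-BRD4 or anti-MYC at 1:1,000 overnight at 4 °C; GAPDH or β-actin loading control; chemiluminescence.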

The target is the same in assay [4]. In words: PROTAC activity at BRD4/Cereblon in human SW480 cells assessed as decrease in BRD4 protein degradation at 5 to 10 uM for 24 hrs by Western blot analysis. The note with it: dose 5-10 µM. An outline of the steps:
as §1

Assay [5] shares this target. In words: PROTAC activity at BRD4/Cereblon in human HCT116 p53-/- cells assessed as decrease in BRD4 protein degradation at 5 to 10 uM for 24 hrs by Western blot analysis. The note with it: HCT-116, dose 5-10 µM. An outline of the steps: as §1
Assay [6] has the same target. In words: PROTAC activity at BRD4/Cereblon in human HCT116 p53-/- cells assessed as decrease in MYC protein expression at 5 to 10 uM for 24 hrs by Western blot analysis. The note with it: HCT-116, dose 5-10 µM. The method, boiled down: as §1
The target is the same in assay [7]. In words: PROTAC activity at BRD4/Cereblon in human HT-29 cells assessed as decrease in BRD4 protein degradation at 5 to 10 uM for 24 hrs by Western blot analysis. The note with it: dose 5-10 µM. The method, boiled down:
as §1

Assay [8] has the same target. In words: PROTAC activity at BRD4/Cereblon in human LS174T cells assessed as decrease in BRD4 protein degradation at 5 to 10 uM for 24 hrs by Western blot analysis. The note with it: dose 5-10 µM. The method, boiled down:
as §1

Assay [9] has the same target. In words: PROTAC activity at BRD4/Cereblon in human LS174T cells assessed as BRD4 mRNA level at 500 to 1000 nM for 24 hrs by RT-qPCR analysis. The note with it: dose 500-1000 nM. The method, boiled down: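 Total RNA from 10^6 cells after 24 h treatment, Trizol-extracted and integrity-checked. 0.7 µg reverse transcribed, then SYBR-type qPCR: 95 °C 5 min, 40 cycles of 95 °C 15 s/60 °C 60 s. Melting curves checked. MYC or BRD4 normalised to PPIA and ACTB by ΔΔCq. At least three experiments; means ± SD.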

In assay [10] the target is T2, von Hippel-Lindau disease tumor suppressor/Bromodomain-containing protein 4 (Homo sapiens) (UniProt O60885+P40337). In words: PROTAC activity at BRD4/VHL E3 ligase in human COLO 320 cells assessed as decrease in MYC protein expression at 5 to 10 uM for 24 hrs by Western blot analysis. The note with it: dose 5-10 µM. The method, boiled down: as §1
T2 sequence (P40337 whole entry, looked up, other chains not shown): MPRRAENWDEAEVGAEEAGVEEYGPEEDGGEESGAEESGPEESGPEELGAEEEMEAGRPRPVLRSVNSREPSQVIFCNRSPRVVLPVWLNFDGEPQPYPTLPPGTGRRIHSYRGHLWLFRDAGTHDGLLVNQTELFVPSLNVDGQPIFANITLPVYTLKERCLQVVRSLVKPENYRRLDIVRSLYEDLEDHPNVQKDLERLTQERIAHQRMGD
For assay [11], the target named is T2, von Hippel-Lindau disease tumor suppressor/Bromodomain-containing protein 4 (Homo sapiens). In words: PROTAC activity at BRD4/VHL E3 ligase in human LS174T dbet1 resistant cells assessed as BRD4 protein degradation at 500 to 1000 nM for 24 hrs by Western blot analysis. The note with it: dose 500-1000 nM. The method, boiled down: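 Resistant LS174t cells were derived by four months' exposure to rising dBET1 concentrations, with outgrowing cells expanded. Resistant and parental cells were then treated and analysed for BRD4 and MYC protein by western blot (GAPDH/β-actin control) and for MYC mRNA by qPCR normalised to PPIA/ACTB (ΔΔCq).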

Assay [12] shares this target. In words: PROTAC activity at BRD4/VHL E3 ligase in human HT-29 cells assessed as decrease in MYC protein expression at 5 to 10 uM for 24 hrs by Western blot analysis. The note with it: dose 5-10 µM. The method, boiled down: as §1
The target is the same in assay [13]. In words: PROTAC activity at BRD4/VHL E3 ligase in human LS174T cells assessed as complete BRD4 protein degradation at […] for 24 hrs by Western blot analysis. The method, boiled down: (§2)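 LS174t cells (RPMI 1640, 10% FCS) were exposed to 1 nM–10 µM for 24 h. Lysates in RIPA with inhibitors and 2.5 mmol/l DTT; 15 µg protein was run on 10% SDS-PAGE and transferred to nitrocellulose. BRD4 or MYC primary antibodies were used at 1:1,000 overnight at 4 °C, HRP secondary 1:10,000, and GAPDH/β-actin as loading control. Detection was by chemiluminescence.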

Assay [14] shares this target. In words: PROTAC activity at BRD4/VHL E3 ligase in human DLD-1 cells assessed as decrease in BRD4 protein degradation at 5 to 10 uM for 24 hrs by Western blot analysis. The note with it: dose 5-10 µM. An outline of the steps:
as §1

For assay [15] the target is unchanged. In words: PROTAC activity at BRD4/VHL E3 ligase in human LS174T cells assessed as decrease in MYC protein expression at […] for 24 hrs by Western blot analysis. An outline of the steps:
as §2

Assay [16] has the same target. In words: PROTAC activity at BRD4/VHL E3 ligase in human LS174T cells assessed as BRD4 protein degradation at 250 nM pretreated with VHL siRNA by Western blot analysis.
For assay [17] the target is unchanged. In words: PROTAC activity at BRD4/VHL E3 ligase in human SW480 cells assessed as decrease in BRD4 protein degradation at 5 to 10 uM for 24 hrs by Western blot analysis. The note with it: dose 5-10 µM. The method, boiled down:
(§3)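 Eight CRC lines, including LS174t (RPMI 1640) and SW480 (DMEM/HamsF12), all with 10% FCS, were treated with PROTAC at 5 and 10 µM. BRD4 and MYC proteins were detected by immunoblot (RIPA lysate, 15 µg, 10% gel, primary 1:1,000 overnight at 4 °C), with GAPDH/β-actin as loading control.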

For assay [18] the target is unchanged. In words: PROTAC activity at BRD4/VHL E3 ligase in human HCT116 p53-/- cells assessed as decrease in BRD4 protein degradation at 5 to 10 uM for 24 hrs by Western blot analysis. The note with it: HCT-116, dose 5-10 µM. The method, boiled down:
as §1

The target is the same in assay [19]. In words: PROTAC activity at BRD4/VHL E3 ligase in human LS174T cells assessed as decrease in MYC protein expression at 5 to 10 uM for 24 hrs by Western blot analysis. The note with it: dose 5-10 µM. An outline of the steps:
as §3

The structures appear in SMILES notation. Calls of active or inactive are those of the source. No cut-off for these calls is given here.

T1 sequence (Q96SW2 whole entry, looked up, other chains not shown): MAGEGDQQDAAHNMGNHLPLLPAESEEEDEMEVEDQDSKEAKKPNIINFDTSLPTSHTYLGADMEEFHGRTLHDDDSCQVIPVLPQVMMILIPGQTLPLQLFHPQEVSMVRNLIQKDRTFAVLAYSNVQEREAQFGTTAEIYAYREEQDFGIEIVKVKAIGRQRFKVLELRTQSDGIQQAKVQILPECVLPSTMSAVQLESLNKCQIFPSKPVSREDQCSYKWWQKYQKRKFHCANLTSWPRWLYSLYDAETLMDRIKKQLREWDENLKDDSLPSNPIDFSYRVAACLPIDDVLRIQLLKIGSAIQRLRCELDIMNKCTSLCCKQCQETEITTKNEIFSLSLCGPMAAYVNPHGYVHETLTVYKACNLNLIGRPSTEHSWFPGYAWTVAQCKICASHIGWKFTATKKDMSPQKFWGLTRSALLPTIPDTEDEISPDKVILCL

As for `Cc1sc2c(c1C)C(c1ccc(Cl)cc1)=N[C@@H](CC(=O)NCCCCNC(=O)COc1cccc3c1C(=O)N(C1CCC(=O)NC1=O)C3=O)c1nnc(C)n1-2` (some centres undefined), the result in assay [1], in assay [4] and in assay [9] was inactive. The outcome in assay [2], in [3], in assay [5], in [6], in [7] and in assay [8] was Active.
For `Cc1ncsc1-c1ccc(CNC(=O)[C@@H]2C[C@@H](O)CN2C(=O)[C@@H](NC(=O)COCCOCCOCCNC(=O)C[C@@H]2N=C(c3ccc(Cl)cc3)c3c(sc(C)c3C)-n3c(C)nnc32)C(C)(C)C)cc1`, the outcome in assay [10], in [11], in [12], in [13], in [15] and in assay [17] was Active. Besides, the result in [18] and in [19] was Active. Also, the outcome in assay [14] and in assay [16] was inactive.
